The results in this text go back to ChEMBL document CHEMBL1132183 (J Med Chem, 1999).

As usually defined, the pKb is the negative decadic logarithm of the Kb, by convention in mol/L. The low end stands for a large Kb, the high end for a small Kb. What is called Ki is a measure of affinity in units of concentration, obtained from inhibition or displacement. A low value points to tighter binding.

For experiment [1], the target named is T1, Alpha-1D adrenergic receptor (Rattus norvegicus) (UniProt P23944).
T1 sequence (whole entry): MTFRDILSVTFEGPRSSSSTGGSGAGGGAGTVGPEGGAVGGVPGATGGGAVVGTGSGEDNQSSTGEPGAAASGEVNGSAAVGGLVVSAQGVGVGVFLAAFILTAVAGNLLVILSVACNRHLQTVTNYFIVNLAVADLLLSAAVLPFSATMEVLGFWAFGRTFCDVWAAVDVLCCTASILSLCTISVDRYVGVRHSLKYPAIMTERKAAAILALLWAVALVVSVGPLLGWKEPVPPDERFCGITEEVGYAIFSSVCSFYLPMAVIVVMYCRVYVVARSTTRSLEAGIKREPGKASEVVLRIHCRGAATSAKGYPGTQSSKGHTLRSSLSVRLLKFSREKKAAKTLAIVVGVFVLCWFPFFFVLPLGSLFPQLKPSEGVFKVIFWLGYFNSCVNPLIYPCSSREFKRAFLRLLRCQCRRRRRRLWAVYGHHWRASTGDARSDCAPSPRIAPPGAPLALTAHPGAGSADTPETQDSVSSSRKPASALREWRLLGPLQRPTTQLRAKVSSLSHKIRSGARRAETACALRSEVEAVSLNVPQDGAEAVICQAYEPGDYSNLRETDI
In words: Alpha-1D adrenergic receptor subtype blocking activity (antagonism) against (-)-noradrenaline-induced contraction of rat thoracic aorta. Format: functional, tissue-based. In outline: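 Helicoidal strips of rat thoracic aorta under 1 g tension, bath with 0.01 μM desipramine and 1 μM (±)-propranolol, equilibrated ≥1 h. Cumulative (–)-noradrenaline curves at 30-min intervals: first two discarded, third as control, fourth after 30-min antagonist exposure. pKb by Arunlakshana–Schild from EC50 dose ratios at 2–3 antagonist concentrations, each tested four times.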

Experiment [2] addresses T2, Alpha-1B adrenergic receptor (Rattus norvegicus) (UniProt P15823).
T2 sequence (whole entry): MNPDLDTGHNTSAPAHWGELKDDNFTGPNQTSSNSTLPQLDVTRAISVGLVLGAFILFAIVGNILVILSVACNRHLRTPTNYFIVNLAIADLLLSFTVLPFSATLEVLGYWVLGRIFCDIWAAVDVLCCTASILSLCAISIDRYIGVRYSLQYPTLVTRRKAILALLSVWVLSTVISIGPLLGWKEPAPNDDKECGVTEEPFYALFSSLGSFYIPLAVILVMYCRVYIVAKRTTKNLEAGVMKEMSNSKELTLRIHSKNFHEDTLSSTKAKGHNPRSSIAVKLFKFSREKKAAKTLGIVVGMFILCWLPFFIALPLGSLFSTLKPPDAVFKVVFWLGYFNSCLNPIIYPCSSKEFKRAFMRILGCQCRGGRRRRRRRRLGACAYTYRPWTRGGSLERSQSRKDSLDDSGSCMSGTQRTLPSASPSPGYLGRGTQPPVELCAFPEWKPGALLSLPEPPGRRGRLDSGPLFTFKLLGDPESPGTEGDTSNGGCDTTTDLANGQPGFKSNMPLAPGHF
Briefly: Antagonism of Alpha-1B adrenergic receptor subtype (-)-phenylephrine-induced contraction of rat spleen. Format: functional, tissue-based. In short, it runs like this:
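Rat spleen, isometric cumulative (–)-phenylephrine curves at 30-min intervals; first discarded, second taken as control. Antagonist was equilibrated 30 min before the next curve.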

Experiment [3] addresses T3, Alpha-1A adrenergic receptor (Rattus norvegicus) (UniProt P43140).
T3 sequence (whole entry): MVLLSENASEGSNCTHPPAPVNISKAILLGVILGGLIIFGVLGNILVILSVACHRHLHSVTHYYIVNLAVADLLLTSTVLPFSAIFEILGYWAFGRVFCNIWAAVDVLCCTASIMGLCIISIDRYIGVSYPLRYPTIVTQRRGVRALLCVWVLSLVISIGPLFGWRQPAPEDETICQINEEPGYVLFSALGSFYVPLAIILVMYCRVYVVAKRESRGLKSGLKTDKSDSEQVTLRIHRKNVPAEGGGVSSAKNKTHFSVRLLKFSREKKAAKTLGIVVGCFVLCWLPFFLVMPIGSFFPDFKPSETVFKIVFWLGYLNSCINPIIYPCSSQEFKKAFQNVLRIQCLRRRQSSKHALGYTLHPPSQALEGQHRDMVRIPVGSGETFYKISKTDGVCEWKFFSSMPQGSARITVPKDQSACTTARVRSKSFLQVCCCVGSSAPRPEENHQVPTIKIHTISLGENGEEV
Briefly: Antagonist activity against Alpha-1A adrenergic receptor (-)-noradrenaline-induced contraction of rat prostatic vas deferens. Format: functional, tissue-based. In outline:
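Isolated rat prostatic vas deferens with 0.01 μM desipramine in the bath. Isotonic cumulative (–)-noradrenaline curves were run at 30-min intervals: first discarded, second as control, then antagonist equilibrated 30 min before a new curve. pKb by Arunlakshana–Schild from dose ratios of EC50, at 2–3 antagonist concentrations, each tested four times.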

In experiment [4] the target is T4, 5-hydroxytryptamine receptor 1A (Homo sapiens, UniProt P08908).
T4 sequence (P08908 whole entry): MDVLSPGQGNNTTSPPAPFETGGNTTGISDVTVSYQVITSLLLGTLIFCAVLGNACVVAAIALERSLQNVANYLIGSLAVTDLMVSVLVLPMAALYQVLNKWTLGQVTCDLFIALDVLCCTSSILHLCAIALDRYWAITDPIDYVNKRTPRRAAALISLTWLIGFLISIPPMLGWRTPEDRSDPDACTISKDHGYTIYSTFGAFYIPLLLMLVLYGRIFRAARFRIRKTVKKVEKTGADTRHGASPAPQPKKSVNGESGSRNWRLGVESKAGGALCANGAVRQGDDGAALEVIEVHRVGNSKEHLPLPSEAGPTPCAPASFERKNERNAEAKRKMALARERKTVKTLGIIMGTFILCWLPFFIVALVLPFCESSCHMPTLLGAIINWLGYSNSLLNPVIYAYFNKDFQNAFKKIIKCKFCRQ
Briefly: Displacement of [3H]8-hydroxy-2-(di-n-propylamino)tetralin from human 5-hydroxytryptamine 1A receptor. In outline:
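Membranes of HeLa cells stably transfected with human 5-HT1A (genomic clone G-21), in 50 mM Tris-HCl pH 7.4, 2.5 mM MgCl2, 10 μM pargiline. […] Nonspecific binding defined with 10 μM 5-HT. Filtration, scintillation counting. Ki by Cheng–Prusoff; 2–3 experiments in triplicate.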
(In a radioligand displacement assay an active substance lowers the binding of a labelled ligand.)

The target in experiment [5] is Serotonin 2 (5-HT2) receptor (Rattus norvegicus, UniProt P30994+P08909+P14842). In words: Displacement of [3H]ketanserin from rat brain 5-hydroxytryptamine 2 receptor. In outline:
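Rat cerebral cortex membranes (male Sprague–Dawley) in Tris-HCl pH 7.4 with 10 μM pargiline and 0.1% ascorbic acid were incubated 20 min at 37 °C with 0.7–1.3 nM [3H]ketanserin (5-HT2A). Nonspecific binding was defined by 2 μM ketanserin. Bound label was counted after filtration, and Ki was derived by Cheng–Prusoff.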

The target in experiment [6] is T5, Alpha-1A adrenergic receptor (Homo sapiens, UniProt P35348).
T5 sequence (P35348 whole entry): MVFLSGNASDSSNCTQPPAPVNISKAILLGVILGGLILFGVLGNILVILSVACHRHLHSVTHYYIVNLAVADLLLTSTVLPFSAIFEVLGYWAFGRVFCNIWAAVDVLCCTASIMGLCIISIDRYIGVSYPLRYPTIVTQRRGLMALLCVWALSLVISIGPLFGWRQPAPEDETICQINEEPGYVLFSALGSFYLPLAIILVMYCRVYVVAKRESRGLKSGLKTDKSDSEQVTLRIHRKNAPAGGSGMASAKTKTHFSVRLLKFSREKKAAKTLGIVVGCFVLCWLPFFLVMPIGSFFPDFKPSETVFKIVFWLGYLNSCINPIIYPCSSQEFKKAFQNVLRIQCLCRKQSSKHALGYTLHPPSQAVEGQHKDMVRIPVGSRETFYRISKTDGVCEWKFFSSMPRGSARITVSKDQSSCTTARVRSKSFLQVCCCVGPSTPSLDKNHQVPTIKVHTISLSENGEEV
Briefly: Displacement of [3H]prazosin from human cloned Alpha-1A adrenergic receptor. In short, it runs like this: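 CHO cells stably transfected with each human α1 subtype; 30 μg membrane protein in 50 mM Tris-HCl pH 7.4 with 0.1–0.4 nM [3H]prazosin, 30 min at 25 °C. Competitors 1 pM–10 μM. Nonspecific binding defined with 10 μM phentolamine. Filtration, scintillation counting. Ki by Cheng–Prusoff; 2–3 experiments in triplicate.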

In the case of `OC1C(NCC2COc3ccccc3O2)CC[C@H]1Oc1ccccc1` (stereo in doubt; 4), the values for the pKb in experiment [1], in experiment [2] and in experiment [3] were 7.85, 6.47 and 5.7, respectively.

`COc1cccc(OC)c1O[C@@H]1CCC(NCC2COc3ccccc3O2)C1O` (stereo in doubt; 8) [listing 1 of 2 here]: the pKb was 6.94 in experiment [1], 6.17 in experiment [2] and 5.79 in experiment [3].

For `COc1cccc(OC)c1O[C@@H]1CCC(NCC2COc3ccccc3O2)C1O` (stereo in doubt; 7) [listing 1 of 2 here], the pKb is 7.32 in experiment [1], 6.27 in experiment [2] and 5.89 in experiment [3].

Take `COc1ccccc1O[C@@H]1CCC(NCC2COc3ccccc3O2)C1O` (stereo in doubt; 6) [listing 1 of 2 here]: the pKb in experiment [1] is 7.3; in experiment [2] it was 6.8; in experiment [3] it was 6.56.

For `COc1cccc(OC)c1OCCNCC1COc2ccccc2O1` (stereo not drawn), the Ki in experiment [4] is 0.00209 µM; in experiment [6], 0.000427 µM. The “Log Ki” value in experiment [5] is reported as -6. For the same compound, the figures for the negative-log Kb (pKb) in experiment [1], in experiment [2] and in experiment [3] were 8.6, 8.21 and 9.36, respectively.

As for `COc1ccccc1O[C@@H]1CCC(NCC2COc3ccccc3O2)C1O` (stereo in doubt; 5) [listing 1 of 2 here], the inhibition constant (Ki) in experiment [4] is 0.0245 µM.

Take `COc1ccccc1O[C@@H]1CCC(NCC2COc3ccccc3O2)C1O` (stereo in doubt; 6) [listing 2 of 2 here]: the affinity in experiment [4] corresponds to a Ki of 0.0269 µM.

On to `COc1ccccc1O[C@@H]1CCC(NCC2COc3ccccc3O2)C1O` (stereo in doubt; 5) [listing 2 of 2 here], for which the pKb in experiment [1] was found to be 7.15; in experiment [2], 6.24; in experiment [3], 5.68.

As to `COc1cccc(OC)c1O[C@@H]1CCC(NCC2COc3ccccc3O2)C1O` (stereo in doubt; 8) [listing 2 of 2 here], in experiment [4], the affinity corresponds to a Ki of 0.0339 µM.

As for `COc1cccc(OC)c1O[C@@H]1CCC(NCC2COc3ccccc3O2)C1O` (stereo in doubt; 7) [listing 2 of 2 here], the affinity in experiment [4], expressed as Ki, was 0.0501 µM.

In the case of `OC1C(NCC2COc3ccccc3O2)CC[C@H]1Oc1ccccc1` (stereo in doubt; 3), the negative logarithm of the Kb (pKb) in experiment [1] was 7.66; in experiment [2], 6.45; in experiment [3], 5.48.
